Screens: PubChem, several laboratories
The full list was thinned out, with hits kept by preference.
XBP1 UPR activ: activators of adaptive arm of unfolded protein response (XBP1); 330,000 compounds, 0.33% hits; activation, % at 20 µM; CHO-XBP1 luciferase reporter, IRE1-XBP1 UPR activation, luminescence; percent of tunicamycin response, DMSO as zero;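 active means versus positive control, 20 µM dose yields 30% or more activation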
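Assay system: CHO-XBP1 luciferase reporter cells; Schedule: 6 h treatment, 37 °C; Detection: glow luminescence from Steady-Glo reagent; Benchmarks: high control tunicamycin 10 µg/mL final, low control DMSO vehicle only.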
CHOP UPR activ: apoptotic UPR (CHOP) activation. CHO-CHOP luciferase reporter, luminescence; percent of tunicamycin response over DMSO baseline. activation, % at 10 µM. 330,000 compounds, 0.34% hits;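 active means at 10 µM dose, activation of 40% or more, normalized to positive control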
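Evaluation: % reporter activation, DMSO baseline versus tunicamycin full activation; System: CHO-CHOP luciferase reporter cell line; Input: 500 cells/well; Incubation: 6 h compound treatment, 37 °C; Measured by: Steady-Glo luciferase luminescence; Dosing: one dose, 10 µM in 0.5% DMSO; Buffer or medium: F12 medium, 10% FBS; Benchmarks: positive tunicamycin 10 µg/mL, negative DMSO alone.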
p-CIP stab down: p/CIP protein destabilization | F442A p/CIP-EGFP cells, EGFP fluorescence, 16 h | decrease of EGFP signal, % at 10 µM | 290,000 compounds, 0.01% hits | AID 1984;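 active means EGFP signal decrease of at least 30% at 10 µM or well 3 SD below plate mean, unless failing retest; inactive means the rest, including hits failing retest or dose response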
Target sequence (Q05BA5 1-1403): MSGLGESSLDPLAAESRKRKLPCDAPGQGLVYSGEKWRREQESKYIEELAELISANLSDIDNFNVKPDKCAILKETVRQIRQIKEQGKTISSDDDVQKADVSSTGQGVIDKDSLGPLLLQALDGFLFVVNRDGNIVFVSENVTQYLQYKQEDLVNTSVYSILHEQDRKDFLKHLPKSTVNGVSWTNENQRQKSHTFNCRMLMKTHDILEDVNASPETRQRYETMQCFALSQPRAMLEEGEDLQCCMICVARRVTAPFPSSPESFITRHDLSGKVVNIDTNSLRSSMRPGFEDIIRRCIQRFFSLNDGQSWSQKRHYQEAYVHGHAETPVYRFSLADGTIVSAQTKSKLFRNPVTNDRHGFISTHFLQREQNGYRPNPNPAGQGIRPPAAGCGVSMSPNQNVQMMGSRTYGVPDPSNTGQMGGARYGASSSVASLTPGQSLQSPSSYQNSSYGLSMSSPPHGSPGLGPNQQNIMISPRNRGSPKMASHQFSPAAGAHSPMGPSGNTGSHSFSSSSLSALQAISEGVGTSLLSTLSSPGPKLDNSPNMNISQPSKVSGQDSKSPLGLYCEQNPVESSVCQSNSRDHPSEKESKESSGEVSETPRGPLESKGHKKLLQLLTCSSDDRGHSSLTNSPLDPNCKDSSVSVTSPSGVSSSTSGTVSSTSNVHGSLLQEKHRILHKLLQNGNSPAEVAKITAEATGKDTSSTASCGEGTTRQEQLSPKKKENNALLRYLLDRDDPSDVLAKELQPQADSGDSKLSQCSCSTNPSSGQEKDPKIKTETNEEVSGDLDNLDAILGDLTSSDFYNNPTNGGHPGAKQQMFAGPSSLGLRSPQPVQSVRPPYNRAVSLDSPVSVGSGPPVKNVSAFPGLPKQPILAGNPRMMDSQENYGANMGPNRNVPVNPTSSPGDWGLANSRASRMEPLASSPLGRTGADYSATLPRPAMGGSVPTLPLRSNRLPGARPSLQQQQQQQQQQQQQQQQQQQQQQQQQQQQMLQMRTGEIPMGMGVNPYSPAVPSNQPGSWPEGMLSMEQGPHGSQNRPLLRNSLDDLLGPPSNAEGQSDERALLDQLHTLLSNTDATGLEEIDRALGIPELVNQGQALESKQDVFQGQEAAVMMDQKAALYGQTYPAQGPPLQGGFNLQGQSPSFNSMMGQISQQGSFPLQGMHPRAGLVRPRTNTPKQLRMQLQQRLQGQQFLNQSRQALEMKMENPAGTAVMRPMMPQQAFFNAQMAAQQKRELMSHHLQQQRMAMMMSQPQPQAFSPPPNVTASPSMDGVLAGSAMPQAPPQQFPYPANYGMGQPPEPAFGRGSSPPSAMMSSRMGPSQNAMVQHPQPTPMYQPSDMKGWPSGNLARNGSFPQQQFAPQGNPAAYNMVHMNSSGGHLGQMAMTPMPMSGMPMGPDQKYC
CHOP inhibitor: blocks CHOP induction under ER stress | inhibition, % at 10 µM | 220,000 compounds, 3.8% hits | AID 2732 | CHO-K1 CHOP-promoter luciferase, tunicamycin-induced, 15-18 h;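 active means compounds that reduced the stress-induced luciferase reporter signal by more than about 70% of percent inhibition, limit read from the data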
Dynein cargo inh: dynein cargo transport inhibition. z-score, hits read low. 3617.4 mouse cells, GR-EGFP nuclear translocation imaging; test concentration mostly 20 µM; stimulated with dexamethasone, 1 µM; stronger effect = lower value. 220,000 compounds, 0.47% hits. AID 1381;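 active means plate z-score of nuclear minus cytoplasmic receptor signal below a set negative limit, without overly bright fluorescence or cell loss, cut at about -3.5 in these data, passing the limit was not always enough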;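 further: z-score of nuclear minus cytoplasmic ring GR-EGFP intensity difference per well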
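Buffer or medium: tet-free, stripped-serum medium; Also added: dexamethasone, 1.0 µM final; Technique: high-content fluorescence imaging after fixation; Times: 48 h induction, 1 h compound, 30 min dex at 37 °C; Read-out: per-cell GR-EGFP intensity, nucleus versus surrounding cytoplasmic ring, well-averaged.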
Beta2AR agonist: human beta-2 adrenergic receptor agonism by FAP; P07550; Am2.2-beta2AR cells, FAP receptor internalization, flow cytometry; response, % (no concentration beside the values); 340,000 compounds, 0.43% hits; AID 504454;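 active means response above a set limit, near 3 SD of response in nonfluorescent compounds, cut at about 42% in these data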
Of the large screens only hits and unclear results are named; the others gave an inactive call.

CSc1ccc(S(=O)(=O)NCc2ccc(Cl)cc2Cl)cc1	CHOP inhibitor 89
Cc1nc(N2CCCC2)c2nnn(Cc3ccccc3Cl)c2n1	CHOP inhibitor 73
C=CC[n+]1ccc(/C=C2\C=Cc3cc(C)ccc3N2CC)c2ccccc21	CHOP inhibitor 75 (no result: XBP1 UPR activ, CHOP UPR activ)
CCOC(=O)C1(CCc2ccccc2)CCN(Cc2c(O)cccc2OC)CC1	CHOP inhibitor 73
COc1cc(NC(=S)Nc2ccccn2)cc(OC)c1	none
CC(=O)c1nn(-c2cccc(Br)c2)cc1C(=O)c1ccc(Br)cc1	CHOP inhibitor 77.7
O=C(NCCc1ccccc1)C(=O)c1cn(CC(=O)N2CCCC2)c2ccccc12	none (no result: CHOP inhibitor, Dynein cargo inh)
O=C(O)CCCN1C(=O)/C(=C\c2ccc(-c3nc4ccccc4s3)o2)SC1=S	Beta2AR agonist 53
COc1ccccc1C(=O)NC(C)c1ccc(-n2ccnc2)cc1 (stereo unspecified)	none (no result: CHOP inhibitor, Dynein cargo inh)
O=C(NC(=S)Nn1cnc2c(cnn2-c2ccccc2)c1=O)c1ccc(Cl)cc1	none
O=C(CSc1nnc(-c2ccc(F)cc2)o1)Nc1ccc(S(=O)(=O)N2CCCCCC2)cc1	CHOP inhibitor 84
FC(F)(F)c1ccc(N2CCN(c3cc(-c4ccccc4)nc4ncnn34)CC2)nc1	CHOP inhibitor 74
C=C(C)C1CC=C(C)/C(=N/NC(=O)CCC(=O)Nc2ccccc2Cl)C1 (stereo unspecified)	none (no result: CHOP inhibitor, Dynein cargo inh)
Cc1cc(C)cc(OCC(=O)Nc2ccc3c(c2)C(=O)c2ccccc2C3=O)c1	none
CC(Oc1ccc(Cl)cc1Cl)C(=O)NCCC1=CCCCC1 (stereo unspecified)	CHOP inhibitor 90.3
Cc1cc(C)cc(CN2C(=O)NC3(CCCCCC3)C2=O)c1	none (no result: CHOP inhibitor, Dynein cargo inh)
O=C(O)CC1NC(=S)N(c2ccccc2)C1=O (stereo unspecified)	none
Cc1cc(C)c(S(=O)(=O)c2c(C)cccc2C)c(OCC(C)C)n1	CHOP inhibitor 74 (no result: Dynein cargo inh)
O=C(/C=C/c1ccccc1[N+](=O)[O-])c1ccccc1Br	Beta2AR agonist 57
O=C(COc1ccc2ccccc2c1)Nc1ccc2c3c(cccc13)CC2	CHOP inhibitor 92
C=CCc1cc(/C=N\NC(=O)CSc2nnc(CCCc3ccc(OC)c(C)c3)o2)cc(OC)c1O	none
Cc1ccc(C)c(S(=O)(=O)/N=C2\C=C(NS(=O)(=O)c3ccccc3)C(=O)c3ccccc32)c1	none (no result: CHOP inhibitor, Dynein cargo inh)
O=c1[nH]c(SCc2nc3c(cnn3-c3ccccc3)c(=O)[nH]2)nc2ccccc12	none (no result: XBP1 UPR activ, CHOP UPR activ)
Cc1ccc(NC(=O)CCNS(=O)(=O)c2cccc3nonc23)cc1	CHOP inhibitor 75
COc1cccc(/C=N/NC(=O)c2cc3cc([N+](=O)[O-])ccc3s2)c1O	CHOP inhibitor 100 (no result: XBP1 UPR activ, CHOP UPR activ)
COc1ccc2nc(SC(C)C(=O)NCC(=O)Nc3ccc(F)c(F)c3F)[nH]c2c1 (stereo unspecified)	none (no result: p-CIP stab down, CHOP inhibitor, Dynein cargo inh)
CCN(CC)S(=O)(=O)c1cc([N+](=O)[O-])ccc1N=Nc1c(O)[nH]c2ccccc12	CHOP inhibitor 75.2 (no result: XBP1 UPR activ, CHOP UPR activ)
CN(C(=O)COC(=O)c1ccc([N+](=O)[O-])cc1N)c1ccccc1	none
CC(C)CC(=O)NC(NC(=S)Nc1sc2c(c1C#N)CCCC2)C(Cl)(Cl)Cl (stereo unspecified)	CHOP inhibitor 79
COc1cccc(C(=O)N2CCN(Cc3ccccc3C(F)(F)F)CC2)c1	CHOP inhibitor 71.4
Oc1c(Br)cc(Br)cc1/C=N/Nc1ccc(Cl)nn1	none (no result: XBP1 UPR activ, CHOP UPR activ, CHOP inhibitor, Dynein cargo inh)
CCOC(=O)CSc1c(-c2ccccc2)c2cc(Cl)ccc2[nH]c1=O	CHOP inhibitor 91
CSc1ccc(S(=O)(=O)NCc2ccccc2Cl)cc1	none
CC(OC(=O)c1ccc(Cl)c(S(=O)(=O)N2CCOCC2)c1)C(=O)Nc1ccc(S(N)(=O)=O)cc1 (stereo unspecified)	none (no result: p-CIP stab down, CHOP inhibitor, Dynein cargo inh)
CCCCCc1ccc(-c2ccc(=O)[nH]n2)cc1	CHOP inhibitor 92.8
CC(C)c1ccc(S(=O)(=O)c2cc3cc(Br)ccc3oc2=O)cc1	CHOP inhibitor 89
Cc1cccc(NC(=O)CCc2ccc(S(=O)(=O)NC3CCCCC3)cc2)c1	CHOP inhibitor 72.5
O=C(N1CCN(c2ccccc2F)CC1)C12CC3CC(CC(C3)C1)C2	none
